This is an account of results in PubChem BioAssay.

The nature of experiment [1]: reduced viability of SK-BR-3 breast cancer cells – cell-based, 24 h, human, pilot screen (AID 572).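 Note: compound exposure lasted between 18 and 24 h rather than exactly 24 h; 100% = carrier-treated control wells.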 The note with it: SK-BR-3 viability, CellTiter-Glo luminescence, at 10 µM, stronger effect = lower value.
Experiment [2] in a line: HUVEC growth inhibition – cell-based, human, primary screen (AID 575;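 active = viability at or below 30% in both replicate assays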;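 note: 100% = median of untreated cell wells with 0.1% DMSO on each plate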). The note with it: HUVEC proliferation, CellTiter-Glo luminescence, 72 h; at 10 µM; stronger effect = lower value. The essentials: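 Timing: 72 h treatment at 37 °C; material: HUVEC primary cells; technique: CellTiter-Glo luminescence measuring cellular ATP; controls: vehicle and MePR control wells; measure: percent of median DMSO-control luminescence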

The nature of experiment [3]: H69AR cell proliferation blockers – human, duplicate replicates, primary screen (AID 580;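 active = viability at or under a set limit in both replicates, limit being median viability minus 3 SD, cut at about 48% in these data, passing the limit was not always enough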;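 note: 100% = mean luminescence of untreated wells and 0% = no signal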). To be noted: H69AR lung tumor cells viability, ATP luminescence, 72 h; at 10 µM; stronger effect = lower value.
Experiment [4] can be described thus: MRP1 drug-resistance reversers in H69AR cells – cell-based, doxorubicin co-treatment, pilot screen (AID 601;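 active = viability loss from added drug above about 55%, and viability with drug at most 40%, in both replicates, limit read from the data, passing the limit was not always enough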). The note with it: CellTiter-Glo, 72 h, at 10 µM; for differential viability (reversal): stronger effect = higher value.
Experiment [5] is described as follows: yeast transport mutant growth inhibition pilot in 384-well plates, post-Golgi transport modulator project (AID 636; in the data active = inhibition above about 31%). To be noted: absorbance 615 nm, about 18 h, stronger effect = higher value.
Experiment [6] in a line: growth suppression of yeast trafficking mutant, preliminary HTS, modulators of trafficking downstream of Golgi apparatus project, 1536-format plate, OD 615 nm (AID 637; in the data active = inhibition above about 30%). To be noted: yeast transport mutant growth, absorbance 615 nm, 18 h; stronger effect = higher value.
[7] abbreviates: H69AR cells + 2 uM doxorubicin, measured here: viability with 2 uM doxorubicin, stronger effect = lower value.
The mark [8] stands for this setting: H69AR cells, compound alone cytotoxicity.

Activity calls are given as the source filed them.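 Rule for the calls, unless noted: active = viability at or below 10% of carrier control in both of two separate runs; inconclusive = viability at or below 10% in only one of the two runs; inactive = the rest.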

One may read the viability as a read-out of living cells in per cent, often relative to untreated cells. What is called inhibition is the relative decrease from the control value, in per cent.

`O=C(NCC(F)(F)F)Nc1cccnc1`: the viability was 82% (inactive) in experiment [1]; 92.8% (inactive) in experiment [2]; 99.6% (inactive) in experiment [3]; 93.6% in experiment [4] (setting [7]); 99.6% in experiment [4] (setting [8]). Besides, in experiment [4] (H69AR cells + 2 uM doxorubicin), the differential viability (reversal) was 6% (inactive). In addition, the inhibition in experiment [5] was -4.19% (inactive); in experiment [6] it was -4% (inactive).
With `CCN(CC)CCOC(=O)c1ccc(NC(=O)COc2cc(=O)n(CC)c3ccccc23)cc1`, the viability in experiment [1] was 103% (inactive); in experiment [2] it was 98.3% (inactive); in experiment [3], 109% (inactive); in experiment [4] (setting [7]), 82.1%; in experiment [4] (setting [8]), 109%. Moreover, the differential viability (reversal) in experiment [4] (H69AR cells + 2 uM doxorubicin) is 26.6% (inactive). Further, the inhibition in experiment [5] was -2.86% (inactive); in experiment [6], -10% (inactive).
On to `COc1cccc(OCc2nnc(SCC(=O)OCc3ccccc3)o2)c1`, for which the viability in experiment [1] is 101% (inactive); in experiment [2], 108% (inactive); in experiment [3], 97% (inactive); in experiment [4] (setting [7]), 91.2%; in experiment [4] (setting [8]) it was 97%. Moreover, in experiment [4] (H69AR cells + 2 uM doxorubicin), the differential viability (reversal) is 5.81% (inactive). The results for the inhibition in experiment [5] and in experiment [6] were -6.93% (inactive) and -3.09% (inactive), respectively.
Consider `N/C(=N/O)c1nc(N2CCCCC2)nc(N2CCCCC2)n1`, for which the viability is 115% (inactive) in experiment [1]; 80.5% (inactive) in experiment [2]; 94.9% (inactive) in experiment [3]; 95.1% in experiment [4] (setting [7]); 94.9% in experiment [4] (setting [8]). Moreover, the differential viability (reversal) in experiment [4] (H69AR cells + 2 uM doxorubicin) is -0.21% (inactive). The inhibition in experiment [5] was -0.65% (inactive); in experiment [6], -0.98% (inactive).
Turning to `Cc1noc(C)c1CSc1nnc2scc(-c3ccc(Cl)cc3)n12`, the viability in experiment [1] was 88% (inactive); in experiment [2] it was 113% (inactive); in experiment [3], 91.6% (inactive); in experiment [4] (setting [7]), 86.7%; in experiment [4] (setting [8]) it was 91.6%. The differential viability (reversal) in experiment [4] (H69AR cells + 2 uM doxorubicin) is 4.96% (inactive). Moreover, the inhibition in experiment [5] was -8.63% (inactive); in experiment [6], 1.13% (inactive).
In the case of `CN(C)CCCC1(c2ccc(F)cc2)OCc2cc(C#N)ccc21` (stereo unspecified), the viability was 79% (inactive) in experiment [1]; 73.3% (inactive) in experiment [2]; 103% (inactive) in experiment [3]; 85.7% in experiment [4] (setting [7]); 103% in experiment [4] (setting [8]). Besides, the differential viability (reversal) in experiment [4] (H69AR cells + 2 uM doxorubicin) was 17.6% (inactive). Also, the inhibition in experiment [5] was -1.56% (inactive); in experiment [6], -2.5% (inactive).
As to `Cc1cc(=O)oc2cc(OCC(=O)OCC(=O)N3CCc4ccccc43)ccc12`, the viability in experiment [1] is 103% (inactive); in experiment [2], 101% (inactive); in experiment [3], 93.2% (inactive); in experiment [4] (setting [7]) it was 95.3%; in experiment [4] (setting [8]), 93.2%. Moreover, in experiment [4] (H69AR cells + 2 uM doxorubicin), the differential viability (reversal) is -2.07% (inactive). Besides, the inhibition was -8.38% (inactive) in experiment [5] and -4.55% (inactive) in experiment [6].
For the compound `CCC1CCCCN1c1nc(-c2ccncc2)nc2ccccc12` (stereo unspecified), the viability was 76.5% (inactive) in experiment [1]; 15.1% (active) in experiment [2]; 14.5% (active) in experiment [3]; 55% in experiment [4] (setting [7]); 14.5% in experiment [4] (setting [8]). Moreover, the differential viability (reversal) in experiment [4] (H69AR cells + 2 uM doxorubicin) is -40.4% (inactive). Moreover, the inhibition in experiment [5] was -0.79% (inactive); in experiment [6], 0.49% (inactive).
As for `O=C1OC(c2ccc(O)cc2)(c2ccc(O)cc2)c2ccccc21`, the viability in experiment [1] was 83% (inactive); in experiment [2], 48.8% (inactive); in experiment [3], 102% (inactive); in experiment [4] (setting [7]) it was 97.7%; in experiment [4] (setting [8]) it was 102%. Besides, in experiment [4] (H69AR cells + 2 uM doxorubicin), the differential viability (reversal) was 4.57% (inactive). In addition, the figures for the inhibition in experiment [5] and in experiment [6] were -2.73% (inactive) and 8.67% (inactive), respectively.
For the compound `CCOc1ccccc1NC(=O)CSc1nnc2c(CC)c(C)nc(N)n12`, the viability in experiment [1] is 104% (inactive); in experiment [2], 113% (inactive); in experiment [3], 96.3% (inactive); in experiment [4] (setting [7]) it was 99.4%; in experiment [4] (setting [8]), 96.3%. Also, the differential viability (reversal) in experiment [4] (H69AR cells + 2 uM doxorubicin) was -3.08% (inactive). Further, the values for the inhibition in experiment [5] and in experiment [6] were -5.81% (inactive) and -0.91% (inactive), respectively.
With `CC(O)Cn1cnc2c1c(=O)n(C)c(=O)n2C` (stereo unspecified), the viability in experiment [1] is 107% (inactive); in experiment [2], 106% (inactive); in experiment [3], 95.8% (inactive); in experiment [4] (setting [7]), 96.1%; in experiment [4] (setting [8]) it was 95.8%. Further, the differential viability (reversal) in experiment [4] (H69AR cells + 2 uM doxorubicin) is -0.25% (inactive). The results for the inhibition in experiment [5] and in experiment [6] were -1.04% (inactive) and 0.17% (inactive), respectively.
On to `Cc1ccc(F)cc1NC(=O)c1cccc2nccnc12`, for which the viability is 91.5% (inactive) in experiment [1]; 76.5% (inactive) in experiment [2]; 91.1% (inactive) in experiment [3]; 84.3% in experiment [4] (setting [7]); 91.1% in experiment [4] (setting [8]). Further, in experiment [4] (H69AR cells + 2 uM doxorubicin), the differential viability (reversal) is 6.75% (inactive). Also, the inhibition is -1.2% (inactive) in experiment [5] and 0.48% (inactive) in experiment [6].
